Experiments:
[1] = molecular target: T1, Neutrophil elastase (Homo sapiens) (UniProt P08246); test: Inhibition of Human Leukocyte Elastase, activity is expressed as biomolecular rate constant
T1 sequence (whole entry): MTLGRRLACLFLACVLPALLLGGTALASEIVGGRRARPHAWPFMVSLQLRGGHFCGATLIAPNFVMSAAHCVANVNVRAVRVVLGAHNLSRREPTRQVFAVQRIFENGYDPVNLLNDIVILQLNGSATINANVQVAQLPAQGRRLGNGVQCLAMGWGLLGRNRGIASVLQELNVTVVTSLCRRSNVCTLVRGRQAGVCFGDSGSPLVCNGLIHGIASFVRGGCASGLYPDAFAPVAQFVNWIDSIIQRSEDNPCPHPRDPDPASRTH
Procedure, shortened: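 Spectrophotometric assay at 25 °C with continuous monitoring of p-nitroaniline release at 410 nm from succinyl-Ala-Ala-Pro-Ala-p-nitroanilide. Activity given as the bimolecular rate constant kobs/[I] in M-1 s-1 (±SE).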

[2] = molecular target: T1, Neutrophil elastase (Homo sapiens); test: Inhibition of Human Leukocyte Elastase induced lung hemorrhage in hamsters expressed as % inhibition (mean of 4 animals); type: functional; design: concentration or dose not given beside the values; conditions: concentration not given here
Procedure, shortened: (§1)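 Hamster lung hemorrhage model: inhibitor given orally at 30 mg/kg (some at 50 mg/kg) 30 min before instillation of HLE into the lung. Hemorrhage measured 3 h after instillation as hemoglobin content of lung lavage fluid, read spectrophotometrically. Reported as % inhibition, mean of four animals (±SD).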

Cricetinae gen. sp. = test: Inhibition of Human Leukocyte Elastase induced Lung Hemorrhage in Hamsters expressed as % inhibition (mean of 4 animals); type: functional, Cricetulus griseus; procedure, shortened: as §1

Row | k obs / 1 [1] | inhibition [2] | SMILES | Inhibition (Cricetinae gen. sp.)
1 | 2900 M⁻¹ s⁻¹ |  | CCC1(CC)C(=O)N(C(=O)NCc2ccccc2)C1Oc1ccc(C(=O)N2CCC[C@@H]2C(=O)O)cc1 (some centres undefined) | 
2 | 2700 M⁻¹ s⁻¹ |  | CCC1(CC)C(=O)N(C(=O)NCc2ccccc2)C1Oc1cccc(NC(=O)CCC(=O)O)c1 (centres undefined) | 
3 | 70 M⁻¹ s⁻¹ |  | CCC1(CC)C(=O)N(C(=O)NCc2ccccc2)C1Oc1ccccc1NC(=O)CCC(=O)O (centres undefined) | 
4 | 22 M⁻¹ s⁻¹ |  | CCC1(CC)C(=O)N(C(=O)NCc2ccccc2)C1C(=O)c1ccccc1 (centres undefined) | 
5 | 1600 M⁻¹ s⁻¹ | 61% | CCC1(CC)C(=O)N(C(=O)NCc2ccccc2)C1Oc1ccc(/C=C/C(=O)O)cc1 (centres undefined) | 
6 | 2100 M⁻¹ s⁻¹ | 36% | CCC1(CC)C(=O)N(C(=O)NCc2ccccc2)C1Oc1ccc(C(O)C(=O)O)cc1 (centres undefined) | 
7 | 2430 M⁻¹ s⁻¹ | 4% | CCC1(CC)C(=O)N(C(=O)NCc2ccccc2)C1Oc1ccc(C[N+](C)(C)C)cc1 (centres undefined) | 
8 | 5600 M⁻¹ s⁻¹ | 28% | CCC1(CC)C(=O)N(C(=O)NCc2ccccc2)C1Oc1ccc2cc(C(=O)O)ccc2c1 (centres undefined) | 
9 | 890 M⁻¹ s⁻¹ |  | CCC1(CC)C(=O)N(C(=O)NCc2ccccc2)C1Oc1ccccc1[N+](=O)[O-] (centres undefined) | 
10 | 1700 M⁻¹ s⁻¹ |  | CCC1(CC)C(=O)N(C(=O)NCc2ccccc2)C1Oc1cccc(NC(C)=O)c1 (centres undefined) | 
11 | 650 M⁻¹ s⁻¹ |  | CCC1(CC)C(=O)N(C(=O)NCc2ccccc2)C1N1N=CC=CN1Cc1ccccc1 (centres undefined) | 
12 | 800 M⁻¹ s⁻¹ | 46% | CCC1(CC)C(=O)N(C(=O)NCc2ccccc2)C1OCC(O)CO (centres undefined) | 
13 | 900 M⁻¹ s⁻¹ | 7% | CCC1(CC)C(=O)N(C(=O)NCc2ccccc2)C1Oc1ccc(CC(NC(=O)CCC(=O)O)C(=O)O)cc1 (centres undefined) | 
14 | 6900 M⁻¹ s⁻¹ | 11% | CCC1(CC)C(=O)N(C(=O)NCc2ccccc2)C1Oc1ccc(C(=O)NS(=O)(=O)c2ccc(Cl)cc2)cc1 (centres undefined) | 
15 | 44 M⁻¹ s⁻¹ | 45% | CCC1(CC)C(=O)N(C(=O)NCc2ccccc2)C1Oc1ccccc1CC(=O)O (centres undefined) | 
16 | 2440 M⁻¹ s⁻¹ | 60% | CCC1(CC)C(=O)N(C(=O)NCc2ccccc2)C1Oc1ccc(CCC(=O)O)cc1 (centres undefined) | 
17 | 6800 M⁻¹ s⁻¹ |  | CCC1(CC)C(=O)N(C(=O)NCc2ccccc2)C1Oc1ccc([N+](=O)[O-])cc1 (centres undefined) | 
18 | 5000 M⁻¹ s⁻¹ | 85% | CCC1(CC)C(=O)N(C(=O)NCc2ccccc2)C1Oc1ccc(C(=O)CCC(=O)O)cc1 (centres undefined) | 
19 | 160 M⁻¹ s⁻¹ | 6% | CCC1(CC)C(=O)N(C(=O)NCc2ccccc2)C1OCC(=O)O (centres undefined) | 
20 | 360 M⁻¹ s⁻¹ | 29% | CCC1(CC)C(=O)N(C(=O)NCc2ccccc2)C1n1ccccc1=O (centres undefined) | 
21 | 54 M⁻¹ s⁻¹ |  | CCC1(CC)C(=O)N(C(=O)NCc2ccccc2)C1OCc1ccc(C(=O)O)cc1 (centres undefined) | 
22 | 3500 M⁻¹ s⁻¹ | 2% | CCC1(CC)C(=O)N(C(=O)NCc2ccccc2)C1Oc1ccc(SC)cc1 (centres undefined) | 

Row | k obs / 1 [1] | inhibition [2] | SMILES | Inhibition (Cricetinae gen. sp.)
23 | 2330 M⁻¹ s⁻¹ | -3% | CCC1(CC)C(=O)N(C(=O)NCc2ccccc2)C1Oc1ccc(NC(=O)CCC(=O)O)cc1 (centres undefined) | 
24 | 1600 M⁻¹ s⁻¹ | 0% | CCC1(CC)C(=O)N(C(=O)NCc2ccccc2)C1Oc1ccc(CN(C)C)cc1 (centres undefined) | 
25 | 1620 M⁻¹ s⁻¹ | 46% | CCC1(CC)C(=O)N(C(=O)NCc2ccccc2)C1Oc1cccnc1 (centres undefined) | 
26 | 246 M⁻¹ s⁻¹ | 72% | CCC1(CC)C(=O)N(C(=O)NCc2ccccc2)C1N1C=NC=CN1 (centres undefined) | 
27 | 4800 M⁻¹ s⁻¹ |  | CCC1(CC)C(=O)N(C(=O)NCc2ccccc2)C1Oc1cccc([N+](=O)[O-])c1 (centres undefined) | 
28 | 270 M⁻¹ s⁻¹ | 24% | CCC1(CC)C(=O)N(C(=O)NCc2ccccc2)C1Oc1ccccc1NC(C)=O (centres undefined) | 
29 | 1800 M⁻¹ s⁻¹ | 33% | CCC1(CC)C(=O)N(C(=O)NCc2ccccc2)C1Oc1cccc(C(=O)O)c1 (centres undefined) | 
30 | 250 M⁻¹ s⁻¹ | -5% | CCC1(CC)C(=O)N(C(=O)NCc2ccccc2)C1Sc1cccnc1 (centres undefined) | 
31 | 3760 M⁻¹ s⁻¹ |  | CCC1(CC)C(=O)N(C(=O)NCc2ccccc2)C1Sc1nnnn1C (centres undefined) | 26%
32 | 750 M⁻¹ s⁻¹ |  | CCC1(CC)C(=O)N(C(=O)NCc2ccccc2)C1Oc1c(C)cc(C(=O)O)cc1C (centres undefined) | 
33 | 2540 M⁻¹ s⁻¹ |  | CCC1(CC)C(=O)N(C(=O)NCc2ccccc2)C1Oc1ccc(CC(N)C(=O)O)cc1 (centres undefined) | 
34 | 1200 M⁻¹ s⁻¹ | 67% | CCC1(CC)C(=O)N(C(=O)NCc2ccccc2)C1Oc1cccc(CC(=O)O)c1 (centres undefined) | 
35 | 24 M⁻¹ s⁻¹ |  | CCC1(CC)C(=O)N(C(=O)NCc2ccccc2)C1Oc1cc(C)c(C(=O)O)c(C)c1 (centres undefined) | 
36 | 5110 M⁻¹ s⁻¹ |  | CCC1(CC)C(=O)N(C(=O)NCc2ccccc2)C1Oc1ccc(CC(NC(=O)c2ccccc2)C(=O)O)cc1 (centres undefined) | 
37 | 200 M⁻¹ s⁻¹ | 55% | CCC1(CC)C(=O)N(C(=O)NCc2ccccc2)C1n1ccnc1 (centres undefined) | 
38 | 1900 M⁻¹ s⁻¹ |  | CCC1(CC)C(=O)N(C(=O)NCc2ccccc2)C1Oc1ccccc1 (centres undefined) | 
39 | 4500 M⁻¹ s⁻¹ | 16% | CCC1(CC)C(=O)N(C(=O)NCc2ccccc2)C1Oc1ccc(S(C)(=O)=O)cc1 (centres undefined) | 
40 | 2000 M⁻¹ s⁻¹ | 15% | CCC1(CC)C(=O)N(C(=O)NCc2ccccc2)C1Oc1ccc(C(=O)O)c2ccccc12 (centres undefined) | 
41 | 4200 M⁻¹ s⁻¹ |  | CCC1(CC)C(=O)N(C(=O)NCc2ccccc2)C1Oc1ccc([S+](C)[O-])cc1 (centres undefined) | 
42 |  | 68% | CCC1(CC)C(=O)N(C(=O)NCc2ccccc2)C1Oc1ccc(C(=O)O)cc1 (centres undefined) | 
43 | 3500 M⁻¹ s⁻¹ |  | CCC1(CC)C(=O)N(C(=O)NCc2ccccc2)C1Oc1ccc(NC(C)=O)cc1 (centres undefined) | 
44 | 570 M⁻¹ s⁻¹ |  | CCC1(CC)C(=O)N(C(=O)NCc2ccccc2)C1Oc1ccc(C(=O)O)c(C(=O)O)c1 (centres undefined) | 

Source: ChEMBL document CHEMBL1127040, “Orally active beta-lactam inhibitors of human leukocyte elastase. 2. Effect of C-4 substitution” (1993)
